Data: article PMC9245008 (ACS chemical biology, 2022)

Columns and labels:
IRAK4 = molecular target: T1, IRAK4 (Homo sapiens, UniProt Q9NWZ3); assay: Potency of takinib analogues against IRAK4; format: biochemical
T1 sequence (Q9NWZ3 1-460): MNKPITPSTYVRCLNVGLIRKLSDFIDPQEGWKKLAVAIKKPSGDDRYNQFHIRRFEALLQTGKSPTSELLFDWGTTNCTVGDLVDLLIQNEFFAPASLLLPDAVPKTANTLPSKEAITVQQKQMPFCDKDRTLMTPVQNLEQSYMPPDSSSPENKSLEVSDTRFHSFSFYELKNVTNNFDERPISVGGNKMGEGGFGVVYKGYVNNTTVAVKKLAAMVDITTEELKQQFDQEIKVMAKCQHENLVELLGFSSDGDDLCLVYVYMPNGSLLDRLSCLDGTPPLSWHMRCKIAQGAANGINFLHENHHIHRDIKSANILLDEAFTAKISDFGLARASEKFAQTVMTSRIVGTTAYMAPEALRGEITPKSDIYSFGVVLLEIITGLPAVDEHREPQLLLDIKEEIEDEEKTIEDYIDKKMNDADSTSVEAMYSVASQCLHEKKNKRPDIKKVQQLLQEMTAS

NUAK1 = molecular target: T2, NUAK1 (Homo sapiens, UniProt O60285); assay: MRC Dundee kinase panel screen at 10 μM; format: biochemical
T2 sequence (O60285 1-661): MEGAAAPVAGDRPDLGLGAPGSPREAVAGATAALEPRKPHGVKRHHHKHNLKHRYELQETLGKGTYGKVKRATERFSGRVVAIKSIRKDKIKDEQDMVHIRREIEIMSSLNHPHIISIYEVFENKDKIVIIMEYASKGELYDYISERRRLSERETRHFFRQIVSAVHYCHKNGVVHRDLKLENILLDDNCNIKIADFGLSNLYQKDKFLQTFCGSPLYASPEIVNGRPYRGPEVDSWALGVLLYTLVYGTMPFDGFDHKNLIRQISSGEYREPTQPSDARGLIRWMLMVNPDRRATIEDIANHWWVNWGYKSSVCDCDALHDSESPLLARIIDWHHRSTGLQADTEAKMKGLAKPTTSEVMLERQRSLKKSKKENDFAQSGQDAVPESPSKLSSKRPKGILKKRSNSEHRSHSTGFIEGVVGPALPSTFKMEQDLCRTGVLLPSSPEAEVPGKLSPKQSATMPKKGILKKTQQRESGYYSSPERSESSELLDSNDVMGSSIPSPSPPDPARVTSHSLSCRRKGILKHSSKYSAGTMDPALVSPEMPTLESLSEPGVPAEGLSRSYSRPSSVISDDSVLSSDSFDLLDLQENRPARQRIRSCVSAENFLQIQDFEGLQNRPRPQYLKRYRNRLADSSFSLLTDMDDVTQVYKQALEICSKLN

CK1γ2 = CK1γ2 (Homo sapiens, UniProt P78368); assay: MRC Dundee kinase panel screen at 10 μM; format: biochemical
Sequence of CK1γ2 (P78368 whole entry): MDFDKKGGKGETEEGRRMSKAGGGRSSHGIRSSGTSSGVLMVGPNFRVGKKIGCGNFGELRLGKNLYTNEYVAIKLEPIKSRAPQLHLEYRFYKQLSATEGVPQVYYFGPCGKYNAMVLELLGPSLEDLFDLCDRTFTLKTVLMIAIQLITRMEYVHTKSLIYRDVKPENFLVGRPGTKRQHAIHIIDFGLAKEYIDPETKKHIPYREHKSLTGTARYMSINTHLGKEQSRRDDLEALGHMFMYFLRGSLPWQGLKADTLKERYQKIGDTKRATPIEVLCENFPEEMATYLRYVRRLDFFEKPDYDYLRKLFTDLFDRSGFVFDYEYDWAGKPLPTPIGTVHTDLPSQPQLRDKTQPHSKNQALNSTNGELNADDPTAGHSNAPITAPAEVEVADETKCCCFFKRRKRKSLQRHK

ULK2 = molecular target: T3, ULK2 (Homo sapiens, UniProt Q8IYT8); assay: MRC Dundee kinase panel screen at 10 μM; format: biochemical
T3 sequence (Q8IYT8 1-1036): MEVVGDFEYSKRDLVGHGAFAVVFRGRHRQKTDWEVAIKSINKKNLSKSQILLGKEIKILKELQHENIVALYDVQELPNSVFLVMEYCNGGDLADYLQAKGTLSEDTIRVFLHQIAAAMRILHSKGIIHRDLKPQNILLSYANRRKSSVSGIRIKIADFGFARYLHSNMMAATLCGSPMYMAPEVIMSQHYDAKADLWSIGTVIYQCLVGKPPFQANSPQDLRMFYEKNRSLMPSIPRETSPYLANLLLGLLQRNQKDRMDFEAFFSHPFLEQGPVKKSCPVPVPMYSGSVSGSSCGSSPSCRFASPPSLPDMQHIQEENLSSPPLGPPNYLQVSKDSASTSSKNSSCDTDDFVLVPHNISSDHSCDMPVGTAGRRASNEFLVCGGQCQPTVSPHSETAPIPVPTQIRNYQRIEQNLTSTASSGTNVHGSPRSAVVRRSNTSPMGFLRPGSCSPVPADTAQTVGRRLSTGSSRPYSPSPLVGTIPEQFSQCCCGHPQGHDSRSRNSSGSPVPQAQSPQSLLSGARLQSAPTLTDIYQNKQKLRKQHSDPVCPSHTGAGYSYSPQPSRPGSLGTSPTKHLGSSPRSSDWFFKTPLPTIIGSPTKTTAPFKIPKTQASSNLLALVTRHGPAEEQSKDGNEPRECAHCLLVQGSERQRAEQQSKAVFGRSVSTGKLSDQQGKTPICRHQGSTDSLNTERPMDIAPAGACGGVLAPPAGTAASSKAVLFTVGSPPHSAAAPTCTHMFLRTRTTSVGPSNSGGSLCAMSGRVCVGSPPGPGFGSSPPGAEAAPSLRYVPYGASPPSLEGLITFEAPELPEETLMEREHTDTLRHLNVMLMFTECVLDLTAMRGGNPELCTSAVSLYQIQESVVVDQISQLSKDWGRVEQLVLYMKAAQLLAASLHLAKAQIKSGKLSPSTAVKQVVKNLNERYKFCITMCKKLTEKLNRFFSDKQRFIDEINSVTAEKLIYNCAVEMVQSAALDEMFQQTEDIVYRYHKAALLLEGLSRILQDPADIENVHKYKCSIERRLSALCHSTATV

CLK2 = CLK2 (Homo sapiens, UniProt P49760); assay: Dose–response of top 10 kinase hits; format: biochemical
Sequence of CLK2 (P49760 whole entry): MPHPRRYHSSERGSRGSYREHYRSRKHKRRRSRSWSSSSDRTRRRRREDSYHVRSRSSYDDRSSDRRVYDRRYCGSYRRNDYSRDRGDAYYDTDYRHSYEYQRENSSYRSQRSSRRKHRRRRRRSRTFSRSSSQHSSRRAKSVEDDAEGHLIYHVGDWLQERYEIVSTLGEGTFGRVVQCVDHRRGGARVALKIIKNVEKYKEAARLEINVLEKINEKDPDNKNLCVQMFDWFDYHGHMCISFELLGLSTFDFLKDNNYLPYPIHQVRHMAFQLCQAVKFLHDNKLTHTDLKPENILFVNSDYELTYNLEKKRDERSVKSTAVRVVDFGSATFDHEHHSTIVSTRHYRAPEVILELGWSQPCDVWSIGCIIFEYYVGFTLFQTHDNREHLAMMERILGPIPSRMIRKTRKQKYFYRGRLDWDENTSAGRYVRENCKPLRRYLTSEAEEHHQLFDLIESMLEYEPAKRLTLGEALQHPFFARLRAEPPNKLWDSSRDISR

MAP4K5 = MAP4K5 (Homo sapiens, UniProt Q9Y4K4); assay: Dose–response of top 10 kinase hits; format: biochemical; conditions: read-out: IC50 MAP4K5, n = 2
Sequence of MAP4K5 (Q9Y4K4 whole entry): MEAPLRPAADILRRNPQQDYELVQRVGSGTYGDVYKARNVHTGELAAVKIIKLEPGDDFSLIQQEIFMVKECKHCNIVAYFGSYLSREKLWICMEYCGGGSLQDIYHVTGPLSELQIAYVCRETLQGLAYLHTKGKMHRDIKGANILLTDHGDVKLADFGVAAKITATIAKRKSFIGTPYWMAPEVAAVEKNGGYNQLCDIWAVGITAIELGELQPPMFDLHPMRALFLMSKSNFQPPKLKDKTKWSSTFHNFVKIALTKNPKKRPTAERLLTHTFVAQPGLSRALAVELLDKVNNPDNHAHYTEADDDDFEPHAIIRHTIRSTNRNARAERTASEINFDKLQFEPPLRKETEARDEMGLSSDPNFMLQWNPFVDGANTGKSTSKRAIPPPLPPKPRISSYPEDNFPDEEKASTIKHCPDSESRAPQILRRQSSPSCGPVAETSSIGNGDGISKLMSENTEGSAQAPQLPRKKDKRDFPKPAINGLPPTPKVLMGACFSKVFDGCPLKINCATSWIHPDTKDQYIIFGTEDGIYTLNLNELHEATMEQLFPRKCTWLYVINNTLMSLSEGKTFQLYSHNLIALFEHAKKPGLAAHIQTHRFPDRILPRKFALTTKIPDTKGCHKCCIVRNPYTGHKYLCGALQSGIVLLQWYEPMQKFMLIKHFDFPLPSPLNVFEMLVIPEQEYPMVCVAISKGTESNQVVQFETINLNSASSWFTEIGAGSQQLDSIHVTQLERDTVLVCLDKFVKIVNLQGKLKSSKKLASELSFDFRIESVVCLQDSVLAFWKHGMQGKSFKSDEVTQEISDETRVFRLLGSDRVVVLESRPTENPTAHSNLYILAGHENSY

IRAK1 = IRAK1 (Homo sapiens, UniProt P51617); assay: Dose–response of top 10 kinase hits; format: biochemical; conditions: read-out: IC50 IRAK1, n = 2
Sequence of IRAK1 (P51617 whole entry): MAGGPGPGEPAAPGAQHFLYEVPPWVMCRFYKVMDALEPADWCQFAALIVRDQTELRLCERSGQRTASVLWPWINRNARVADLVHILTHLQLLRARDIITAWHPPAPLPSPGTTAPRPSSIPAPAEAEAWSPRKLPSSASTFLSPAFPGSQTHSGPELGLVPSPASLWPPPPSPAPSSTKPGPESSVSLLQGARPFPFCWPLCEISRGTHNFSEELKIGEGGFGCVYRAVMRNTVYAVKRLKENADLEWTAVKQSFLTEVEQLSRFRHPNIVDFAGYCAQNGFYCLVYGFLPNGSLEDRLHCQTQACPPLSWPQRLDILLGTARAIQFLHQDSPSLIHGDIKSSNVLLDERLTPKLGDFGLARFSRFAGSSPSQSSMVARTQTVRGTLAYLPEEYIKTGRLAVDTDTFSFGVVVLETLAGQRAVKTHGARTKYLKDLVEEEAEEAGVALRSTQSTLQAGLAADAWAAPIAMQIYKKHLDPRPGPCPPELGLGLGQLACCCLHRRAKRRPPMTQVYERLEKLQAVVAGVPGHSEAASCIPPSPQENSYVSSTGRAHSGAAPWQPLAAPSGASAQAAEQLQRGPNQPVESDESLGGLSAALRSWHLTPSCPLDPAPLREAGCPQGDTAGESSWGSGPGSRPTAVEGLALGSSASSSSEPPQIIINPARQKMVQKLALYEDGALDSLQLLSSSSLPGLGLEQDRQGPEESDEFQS

NUAK = molecular target: T4, NUAK (Homo sapiens, UniProt O60285); assay: Dose–response of top 10 kinase hits; format: biochemical; conditions: read-out: IC50 NUAK, n = 2
T4 sequence (O60285 1-661): T2 sequence (O60285 1-661)

MLK1 = MLK1 (Homo sapiens, UniProt P80192); assay: Dose–response of top 10 kinase hits; format: biochemical; conditions: read-out: IC50 MLK1, n = 2
Sequence of MLK1 (P80192 whole entry): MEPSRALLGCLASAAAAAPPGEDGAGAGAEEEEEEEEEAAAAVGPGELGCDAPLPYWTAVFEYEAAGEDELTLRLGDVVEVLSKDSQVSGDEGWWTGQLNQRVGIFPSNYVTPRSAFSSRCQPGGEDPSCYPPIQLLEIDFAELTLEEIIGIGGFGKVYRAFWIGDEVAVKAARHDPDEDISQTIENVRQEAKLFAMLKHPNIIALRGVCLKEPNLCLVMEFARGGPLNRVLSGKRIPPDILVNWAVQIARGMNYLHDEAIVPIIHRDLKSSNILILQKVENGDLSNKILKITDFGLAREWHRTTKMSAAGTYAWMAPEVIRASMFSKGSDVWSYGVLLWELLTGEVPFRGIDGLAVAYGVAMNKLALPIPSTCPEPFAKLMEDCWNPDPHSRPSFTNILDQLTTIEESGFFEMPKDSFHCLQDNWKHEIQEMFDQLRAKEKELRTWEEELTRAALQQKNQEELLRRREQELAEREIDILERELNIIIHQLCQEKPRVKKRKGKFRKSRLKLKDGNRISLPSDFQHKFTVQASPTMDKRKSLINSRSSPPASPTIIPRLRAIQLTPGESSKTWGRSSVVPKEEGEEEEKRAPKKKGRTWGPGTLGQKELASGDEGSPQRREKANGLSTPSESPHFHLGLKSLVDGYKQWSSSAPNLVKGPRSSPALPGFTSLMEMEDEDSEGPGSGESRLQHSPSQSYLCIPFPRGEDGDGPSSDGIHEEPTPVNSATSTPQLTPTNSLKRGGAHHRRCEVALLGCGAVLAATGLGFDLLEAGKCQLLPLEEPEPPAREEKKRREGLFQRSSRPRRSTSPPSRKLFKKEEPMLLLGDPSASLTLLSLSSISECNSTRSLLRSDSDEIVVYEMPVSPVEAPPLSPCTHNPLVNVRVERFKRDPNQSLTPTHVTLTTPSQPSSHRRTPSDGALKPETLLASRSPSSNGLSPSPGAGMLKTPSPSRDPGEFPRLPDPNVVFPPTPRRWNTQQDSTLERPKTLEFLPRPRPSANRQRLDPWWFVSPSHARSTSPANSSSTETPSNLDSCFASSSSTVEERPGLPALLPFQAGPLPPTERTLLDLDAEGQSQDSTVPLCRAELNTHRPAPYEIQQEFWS

CIA mouse model = CIA mouse model of inflammatory arthritis; format: in vivo, DBA/1 mice
Method in brief: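 Type II collagen emulsified 1:1 with Freund's complete adjuvant; mice anaesthetised with isoflurane and given intradermal tail-base injections (400 μg collagen total) on days 0 and 21, then randomised by body weight on day 21.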

[1] = 50 mg/kg IP, all joints (paws and knees), vs vehicle

For `CCCn1c(NC(=O)c2cccc(C(N)=O)c2)nc2ccc(CN3CCCCC3)cc21` [HS-276], the “IRAK4 inhibition in dose–response experiments” value (IRAK4; Figure 2d) was “minimal IRAK4 inhibition”, the Ratio (IRAK4; IRAK4 IC50 over TAK1 IC50) was 1000 and the IC50 (IRAK4; read-out: IRAK4 IC50) was 2500 nM. The “preference for TAK1 over IRAK4” value (IRAK4; selectivity) was 1000 fold, the enzymatic activity (NUAK1) was under 15% and the enzymatic activity (CK1γ2) was under 15%. The enzymatic activity (ULK2) was under 15%, the “TAK1 more potently inhibited than CLK2” value (CLK2; from dose–response IC50 values) was 3.6 fold and the IC50 (CLK2; read-out: IC50 CLK2, dose–response, n = 2) was 29 nM. For the same molecule, the IC50 (MAP4K5) was 124 nM, the IC50 (IRAK1) was 264 nM and the IC50 (NUAK) was 270 nM. For the same molecule, the IC50 (MLK1) was 5580 nM, the “reduction of arthritic clinical score” value (CIA mouse model; 10 mg/kg QD PO) was 18% and the “reduction of disease clinical score” value (CIA mouse model; 25 mg/kg IP) was 36%. For the same molecule, the “reduction of arthritic clinical score” value (CIA mouse model; 30 mg/kg QD PO) was 35%, the disease onset (CIA mouse model; 50 mg/kg IP) was “significantly delayed disease onset” and the “reduction of mean clinical score” value (CIA mouse model; 50 mg/kg IP) was 85%. The “reduction of bone resorption score” value (CIA mouse model; [1]) was 87%, the “reduction of cartilage damage score” value (CIA mouse model; [1]) was 76% and the “reduction of inflammation score” value (CIA mouse model; [1]) was 62%. For the same molecule, the “reduction of pannus score” value (CIA mouse model; [1]) was 86%, the “reduction of periosteal bone formation score” value (CIA mouse model; [1]) was 93% and the clinical arthritis scores (CIA mouse model; 50 mg/kg, days 26 through 36, vs disease control) was “significantly reduced”. For the same molecule, the “reduction of AUC of clinical arthritis scores” value (CIA mouse model; 50 mg/kg, vs disease control mice) was 85%, the disease onset (CIA mouse model; 10 and 30 mg/kg QD PO and 25 mg/kg IP, vs vehicle) was “did not significantly delay disease onset” and the disease incidence (CIA mouse model; day 36, 50 mg/kg IP, vehicle 92%) was 75%.
